The values below come from ChEMBL document CHEMBL3593162, “Novel 9-Alkyl- and 9-Alkylidene-Substituted 1α,25-Dihydroxyvitamin D3 Analogues: Synthesis and Biological Examinations” (J Med Chem, 2015).

Each structure is given as a SMILES string. Bounds are passed on as bounds.

In assay [1] the target is T1, Vitamin D3 receptor (Rattus norvegicus) (UniProt P13053).
T1 sequence (whole entry): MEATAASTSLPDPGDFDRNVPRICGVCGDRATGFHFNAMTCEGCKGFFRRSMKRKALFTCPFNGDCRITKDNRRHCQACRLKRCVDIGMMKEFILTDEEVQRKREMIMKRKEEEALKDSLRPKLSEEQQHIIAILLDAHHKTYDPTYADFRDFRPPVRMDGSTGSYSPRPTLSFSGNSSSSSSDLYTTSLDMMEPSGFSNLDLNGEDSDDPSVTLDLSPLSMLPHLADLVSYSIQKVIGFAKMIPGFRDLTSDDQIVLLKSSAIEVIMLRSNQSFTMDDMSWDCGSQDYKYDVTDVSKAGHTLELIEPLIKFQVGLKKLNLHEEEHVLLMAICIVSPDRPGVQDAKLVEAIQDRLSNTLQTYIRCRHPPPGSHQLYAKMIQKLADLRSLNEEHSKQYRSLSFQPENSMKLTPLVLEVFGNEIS
Nature of the assay: Potency index, ratio of 1alpha,25-(OH)2D3 Ki to compound Ki for full length recombinant rat vitamin D receptor.

The subject of assay [2] is HL-60. Briefly: Induction of differentiation of human HL60 promyelocytes to monocytes after 4 days by nitro blue tetrazolium reduction assay. The class given is functional. The note with it: for EC50: Homo sapiens, HL-60, 96 h, read-out: ED50 (the source's name). In a few lines:
(§1)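 HL-60 cells grown in RPMI-1640 with 10% FBS at 37 °C, 5% CO2, plated at 1.2 × 10^5 cells/plate. Dosed in duplicate 18 h after plating (final ethanol <0.2%). After 4 days, NBT reduction read by counting 200 cells for formazan deposits. ED50 is the concentration giving 50% maturation, from dose-response curves; repeated 2 to 3 times, mean reported. Ratio = ED50 of 1α,25-(OH)2D3 / ED50 of analogue.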

Assay [3] deals with HL-60. Nature of the assay: Potency index, ratio of 1alpha,25-(OH)2D3 ED50 to compound ED50 for induction of differentiation of human HL60 promyelocytes to monocytes. It is filed as functional. The procedure, abridged:
as §1

Assay [4] in a line: Induction of transcriptional activity in rat ROS 17/2.8 cells after 16 hrs by 24-hydroxylase luciferase reporter gene assay. The class given is functional. The settings on record: for EC50: Rattus norvegicus, 16 h, read-out: ED50 (the source's name). In a few lines: (§2)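 ROS 17/2.8 cells stably transfected with 24-hydroxylase promoter–luciferase reporter, dosed over a range of concentrations. Harvested 16 h after dosing; luciferase read on a luminometer. ED50 is the concentration raising luciferase activity by 50%, from dose-response curves. Ratio = ED50 of 1α,25-(OH)2D3 / ED50 of analogue.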

The target in a further assay is T2, Vitamin D3 receptor (Rattus norvegicus, UniProt P13053).
T2 sequence (P13053 whole entry): T1 sequence (whole entry)
Nature of the assay: Displacement of [3H]-1alpha25-(OH)2D3 from full length recombinant rat vitamin D receptor by scintillation counting analysis. In a few lines:
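[3H]-1α,25(OH)2D3 at 1 nM final plus unlabeled ligand (ethanol ≤10%), incubated overnight on ice. Bound ligand captured on hydroxylapatite, washed with Tris–EDTA/0.5% Triton X-100, scintillation counted. Ki from dose-response curves using Kd 0.2 nM; duplicates on two to three occasions.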

Assay [5] concerns Rattus norvegicus. Briefly: Induction of intestinal calcium transport in Sprague-Dawley rat assessed as ratio of serosal calcium to mucosal calcium level at 7020 pmol, ip administered 4 doses at 24 hrs interval measured 24 hrs post last dose by everted gut sac method (reference value: 4.3). The class given is functional.
Assay [6] has as its system Rattus norvegicus. Nature of the assay: Induction of bone calcium mobilization into serum of Sprague-Dawley rat assessed as total serum calcium level at 105300 pmol, ip administered 4 doses at 24 hrs interval measured 24 hrs post last dose (reference value: 4.5 mg/dL). The class given is functional. In a few lines:
(§3)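 Group-housed rats on Diet 11 (0.47% Ca) + AEK oil for 1 week, then 0.02% Ca for 3 weeks, then 0.47% Ca for 1 week, then 2 weeks on 0.02% Ca. Dosing in the final week: four ip doses about 24 h apart. Blood taken from the severed neck 24 h after the last dose; serum calcium measured as the bone calcium mobilization index.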

The subject of assay [7] is Rattus norvegicus. Nature of the assay: Induction of bone calcium mobilization into serum of Sprague-Dawley rat assessed as total serum calcium level at 7020 pmol, ip administered 4 doses at 24 hrs interval measured 24 hrs post last dose (reference value: 4.5 mg/dL). The class given is functional. The procedure, abridged: as §3
A short description of assay [8]: Potency index, ratio of 1alpha,25-(OH)2D3 ED50 to compound ED50 for induction of transcriptional activity in rat ROS 17/2.8 cells. It is filed as functional. The procedure, abridged: as §2
The test system of assay [9] is Rattus norvegicus. Briefly: Induction of intestinal calcium transport in Sprague-Dawley rat assessed as ratio of serosal calcium to mucosal calcium level at 105300 pmol, ip administered 4 doses at 24 hrs interval measured 24 hrs post last dose by everted gut sac method (reference value: 4.3). The class given is functional.
In assay [10] the test system is Rattus norvegicus. Nature of the assay: Induction of bone calcium mobilization into serum of Sprague-Dawley rat assessed as serum calcium level at 780 pmol, ip administered 4 doses at 24 hrs interval measured 24 hrs post last dose (reference value: 4.9 mg/dL). It is filed as functional. In a few lines:
as §3

The test system of assay [11] is Rattus norvegicus. Briefly: Induction of bone calcium mobilization into serum of Sprague-Dawley rat assessed as serum calcium level at 7020 pmol, ip administered 4 doses at 24 hrs interval measured 24 hrs post last dose (reference value: 4.9 mg/dL). It is filed as functional. In a few lines:
as §3

The test system of assay [12] is Rattus norvegicus. Nature of the assay: Induction of bone calcium mobilization into serum of Sprague-Dawley rat assessed as serum calcium level at 35100 pmol, ip administered 4 doses at 24 hrs interval measured 24 hrs post last dose (reference value: 4.9 mg/dL). It is filed as functional. The procedure, abridged:
as §3

Assay [13] relates to Rattus norvegicus. Nature of the assay: Induction of intestinal calcium transport in Sprague-Dawley rat assessed as ratio of serosal calcium to mucosal calcium level at 7020 pmol, ip administered 4 doses at 24 hrs interval measured 24 hrs post last dose by everted gut sac method (reference value: 4.1). The class given is functional.
The subject of assay [14] is Rattus norvegicus. Nature of the assay: Induction of intestinal calcium transport in Sprague-Dawley rat assessed as ratio of serosal calcium to mucosal calcium level at 780 pmol, ip administered 4 doses at 24 hrs interval measured 24 hrs post last dose by everted gut sac method (reference value: 4.1). It is filed as functional.
Assay [15] has as its system Rattus norvegicus. Nature of the assay: Induction of intestinal calcium transport in Sprague-Dawley rat assessed as ratio of serosal calcium to mucosal calcium level at 35100 pmol, ip administered 4 doses at 24 hrs interval measured 24 hrs post last dose by everted gut sac method (reference value: 4.1). It is filed as functional.
In assay [16] the test system is Rattus norvegicus. Nature of the assay: Induction of intestinal calcium transport in Sprague-Dawley rat assessed as ratio of serosal calcium to mucosal calcium level at 35100 pmol, ip administered 4 doses at 24 hrs interval measured 24 hrs post last dose by everted gut sac method (reference value: 4.3). It is filed as functional.
Assay [17] concerns Rattus norvegicus. Nature of the assay: Induction of bone calcium mobilization into serum of Sprague-Dawley rat assessed as total serum calcium level at 35100 pmol, ip administered 4 doses at 24 hrs interval measured 24 hrs post last dose (reference value: 4.5 mg/dL). The class given is functional. In a few lines: as §3
The subject of assay [18] is Rattus norvegicus. Briefly: Induction of bone calcium mobilization into serum of Sprague-Dawley rat assessed as serum calcium level at 87 pmol, ip administered 4 doses at 24 hrs interval measured 24 hrs post last dose (reference value: 4.9 mg/dL). The class given is functional. The procedure, abridged: as §3
Assay [19] has as its system Rattus norvegicus. Briefly: Induction of bone calcium mobilization into serum of Sprague-Dawley rat assessed as total serum calcium level at 260 pmol, ip administered 4 doses at 24 hrs interval measured 24 hrs post last dose (reference value: 4.5 mg/dL). The class given is functional. In a few lines: as §3

In the case of `C/C=C1\CC[C@]2(C)[C@@H]([C@H](C)CCCC(C)(C)O)CC[C@H]2\C1=C\C=C1C[C@@H](O)C[C@H](O)C1`, the Ratio Ki in assay [1] was under 1e-05. Further, the EC50 with HL-60 [2] was determined as 10000 nM; in assay [4] it was 1000 nM. Moreover, the “Ratio ED50” value (with HL-60 [3]; in assay [8]) was 0.0001 each time. At Vitamin D3 receptor, the inhibition constant Ki is over 10000 nM. The Ratio with Rattus norvegicus [5] was determined as 6.6; in the assay on Rattus norvegicus [9], 7.3. In addition, the Activity with Rattus norvegicus [6] was 4.5 mg/dL; in the assay with Rattus norvegicus [7] it was 4.6 mg/dL.

`C[C@H](CCCC(C)(C)O)[C@H]1CC[C@H]2/C(=C/C=C3C[C@@H](O)C[C@H](O)C3)[C@@H](C)CC[C@]12C`: the Activity was determined as 4.8 mg/dL in the assay on Rattus norvegicus [10], 4.5 mg/dL in the assay with Rattus norvegicus [11] and 5.4 mg/dL in the assay on Rattus norvegicus [12]. The Ratio Ki in assay [1] turned out to be 0.5. The ED50 in the assay on HL-60 [2] worked out at 9 ×10⁻⁹ M; in assay [4], 3 ×10⁻¹⁰ M. Also, the Ratio in the assay with Rattus norvegicus [13] is listed as 10.1; in the assay with Rattus norvegicus [14], 5; in the assay on Rattus norvegicus [15] it was 8.8. In addition, the “Ratio ED50” value in the assay on HL-60 [3] came to 0.2; in [8], 1. The Ki on Vitamin D3 receptor amounted to 0.2 nM.

As to `C=C1CC[C@]2(C)[C@@H]([C@H](C)CCCC(C)(C)O)CC[C@H]2/C1=C/C=C1/C[C@@H](O)C[C@H](O)[C@H]1C`, the Ratio Ki in [1] is under 1e-05. Moreover, the results for the EC50 (with HL-60 [2]; in [4]) were 10000 nM and 1000 nM, respectively. In addition, the “Ratio ED50” value (in the assay on HL-60 [3]; in [8]) was 0.0001 throughout. In addition, the Ki on Vitamin D3 receptor was over 10000 nM.

`C=C1/C(=C\C=C2/[C@H](C)CC[C@]3(C)[C@@H]([C@H](C)CCCC(C)(C)O)CC[C@@H]23)C[C@@H](O)C[C@@H]1O`: the Ratio Ki in [1] turned out to be 0.005. The Ratio in the assay with Rattus norvegicus [16] is on record as 6.2; with Rattus norvegicus [5], 7.9. In addition, the ED50 in the assay on HL-60 [2] is listed as 5 ×10⁻⁶ M; in [4], 5 ×10⁻⁸ M. Further, the “Ratio ED50” value was determined as 0.0001 with HL-60 [3] and 0.006 in [8]. In addition, the Ki at Vitamin D3 receptor stood at 20 nM. Moreover, the Activity with Rattus norvegicus [7] was found to be 4.3 mg/dL; with Rattus norvegicus [17] it was 4.6 mg/dL.

Consider `C=C1/C(=C\C=C2/CCC[C@]3(C)[C@@H]([C@H](C)CCCC(C)(C)O)CC[C@@H]23)C[C@@H](O)C[C@@H]1O` [CALCITRIOL], for which the values for the Activity with Rattus norvegicus [10], with Rattus norvegicus [18] and in the assay on Rattus norvegicus [19] were 7.3 mg/dL, 6.2 mg/dL and 5.6 mg/dL, respectively. The results for the ED50 (in the assay with HL-60 [2]; in assay [4]) were 2 ×10⁻⁹ M and 3 ×10⁻¹⁰ M, respectively.

On to `C=C1CC[C@]2(C)[C@@H]([C@H](C)CCCC(C)(C)O)CC[C@H]2/C1=C/C=C1C[C@@H](O)C[C@H](O)C1`, for which the Ratio Ki in assay [1] turned out to be 0.005. For the same molecule, the Ratio was 4.6 in the assay on Rattus norvegicus [16] and 5.3 in the assay with Rattus norvegicus [5]. Besides, in the assay on HL-60 [2], the EC50 stood at 1000 nM. Also, the “Ratio ED50” value came to 0.002 with HL-60 [3] and 0.006 in assay [8]. In assay [4], the ED50 is reported as 5 ×10⁻⁸ M. Moreover, on Vitamin D3 receptor, the Ki came to 20 nM. Moreover, the Activity worked out at 4.3 mg/dL with Rattus norvegicus [7] and 4.4 mg/dL with Rattus norvegicus [17].

For the molecule `C=C1CC[C@]2(C)[C@@H]([C@H](C)CCCC(C)(C)O)CC[C@H]2/C1=C/C=C1/C[C@@H](O)C[C@H](O)[C@@H]1C`, in assay [1], the Ratio Ki was under 1e-05. Further, the EC50 with HL-60 [2] was 10000 nM. Also, the “Ratio ED50” value with HL-60 [3] is 0.0001; in [8] it was 0.003. The molecule also registered an ED50 in assay [4] of 9 ×10⁻⁸ M. Further, at Vitamin D3 receptor, the Ki is over 10000 nM.
